How the values were obtained:
Rattus norvegicus [1] = assay: Antipyretic activity in yeast-induced pyrexia albino rat model assessed as mean rectal temperature at 200 mg/kg, po administered 30 mins after 18 hrs of yeast challenge measured after 4 hrs postdosing (Rvb=38.7 degC); type: functional
Rattus norvegicus [2] = assay: Antipyretic activity in yeast-induced pyrexia albino rat model assessed as mean rectal temperature at 200 mg/kg, po administered 30 mins after 18 hrs of yeast challenge measured after 3 hrs postdosing (Rvb=38.9 degC); type: functional
Rattus norvegicus [3] = assay: Gastrointestinal toxicity in starved albino rat stress model assessed as ulcer index at 200 mg/kg, po after 7 hrs; type: organism-based; parameters: dose 200 mg/kg, route oral; settings: in vivo
Summary of the method: (§1)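 Albino rats of either sex, 170–250 g, six per group, starved 48 h with water ad libitum. Dosed orally as a suspension in 0.5% sodium CMC, test compounds at 200 mg/kg b.w. Killed 7 h later. Stomach opened along the greater curvature and everted. Ulcer index from lesion counts in five size classes, ranging from pinpoint to >4 mm diameter.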

Rattus norvegicus [4] = assay: Antipyretic activity in yeast-induced pyrexia albino rat model assessed as temperature index measured by sum of mean rectal temperature changes from 0 to 5 hrs at 200 mg/kg, po administered 30 mins after 18 hrs of yeast challenge (Rvb=39.4 degreeC); type: functional
Rattus norvegicus [5] = assay: Antiinflammatory activity in albino rat chronic arthritis model assessed as inhibition of Freund's adjuvant-induced paw edema at 200 mg/kg, po administered on day 16 to 19 post Freund's adjuvant challenge measured on day 19 relative to control; type: functional
Summary of the method: (§2)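 Male albino rats (150–230 g) received 0.1 ml heat-killed M. tuberculosis (Freund's complete adjuvant) into the left hind footpad on day 1. Rats with developed arthritis on day 15 were split into groups of six. Dosing was oral, days 16–19, with 1 ml 0.5% sodium CMC as control. Paw volume, body weight and secondary lesions were recorded daily. % inhibition was calculated from day 15, n=6.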

Mus musculus [6] = assay: Acute toxicity in albino mouse assessed as mortality up to 2000 mg/kg, po after 24 hrs; type: organism-based; parameters: dose 2000 mg/kg, route oral; settings: in vivo
Summary of the method: (§3)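 Albino mice of either sex (20–25 g), 12 groups of six, fasted 24 h with water available. Given oral doses rising through 10, 20, 100, 200, 1000 and 2000 mg/kg. Watched continuously for 3 h for behavioural, neurological and autonomic signs, then every 30 min for the next 3 h, then up to 24 h or until death. Guideline: OECD.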

Rattus norvegicus [7] = assay: Antipyretic activity in yeast-induced pyrexia albino rat model assessed as mean rectal temperature at 200 mg/kg, po administered 30 mins after 18 hrs of yeast challenge measured after 2 hrs postdosing (Rvb=39.2 degC); type: functional
Rattus norvegicus [8] = assay: Antiinflammatory activity in albino rat acute inflammatory model assessed as inhibition of carrageenan-induced paw edema at 200 mg/kg, po dosed 1 hr before carrageenan challenge measured after 4 hrs relative to control; type: functional
Summary of the method: (§4)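 Male albino rats (170–220 g), fasted at least 12 h with water available, groups of six. Oral dosing with 0.5% sodium CMC vehicle control. One hour later, 0.05 ml of 1% carrageenan was injected subplantar into the left hind paw. Paw volume was measured by digital plethysmometer at 0, 2 and 4 h. % inhibition = [1 − treated/control edema volume] × 100, n=6.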

Mus musculus [9] = assay: Analgesic activity in albino mouse assessed as protection against glacial acetic acid-induced writhing response at 200 mg/kg, po pretreated 0.5 hrs before glacial acetic acid challenge measured for 15 mins; type: functional
Summary of the method: (§5)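 Albino mice of either sex (20–25 g). Mice were pre-screened the day before for writhing, and only responders were used. Compound was given orally as a suspension in 0.5% sodium CMC 30 min before glacial acetic acid challenge. Stretching episodes were counted for 15 min. Results are the group mean, n=6, with % protection against control.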

Rattus norvegicus [10] = assay: Antipyretic activity in yeast-induced pyrexia albino rat model assessed as mean rectal temperature at 200 mg/kg, po administered 30 mins after 18 hrs of yeast challenge measured after 1 hr postdosing (Rvb=39.4 degC); type: functional
Rattus norvegicus [11] = assay: Antiinflammatory activity in albino rat acute inflammatory model assessed as inhibition of carrageenan-induced paw edema at 200 mg/kg, po dosed 1 hr before carrageenan challenge measured after 2 hrs relative to control; type: functional; summary of the method: as §4
Rattus norvegicus [12] = assay: Antipyretic activity in yeast-induced pyrexia albino rat model assessed as mean rectal temperature at 200 mg/kg, po administered 30 mins after 18 hrs of yeast challenge measured after 5 hrs postdosing (Rvb=38.2 degC); type: functional
[13] = Acute toxicity in po dosed albino mouse assessed as maximum tolerated dose; type: organism-based; settings: in vivo; summary of the method: as §3
Mus musculus [14] = assay: Acute toxicity in albino mouse assessed as behavioral response up to 2000 mg/kg, po after 24 hrs; type: organism-based; parameters: dose 2000 mg/kg, route oral; settings: in vivo; summary of the method: as §3
Rattus norvegicus [15] = assay: Antipyretic activity in yeast-induced pyrexia albino rat model assessed as temperature index measured by sum of mean rectal temperature changes from 0 to 5 hrs at 200 mg/kg, po administered 30 mins after 18 hrs of yeast challenge (Rvb=39.6 degC); type: functional
Rattus norvegicus [16] = assay: Antipyretic activity in yeast-induced pyrexia albino rat model assessed as temperature index measured by sum of mean rectal temperature changes from 0 to 5 hrs at 200 mg/kg, po administered 30 mins after 18 hrs of yeast challenge (Rvb=39.3 degC); type: functional
Rattus norvegicus [17] = assay: Antipyretic activity in yeast-induced pyrexia albino rat model assessed as temperature index measured by sum of mean rectal temperature changes from 0 to 5 hrs at 200 mg/kg, po administered 30 mins after 18 hrs of yeast challenge (Rvb=39.2 degC); type: functional
Rattus norvegicus [18] = assay: Antipyretic activity in yeast-induced pyrexia albino rat model assessed as mean rectal temperature at 135 mg/kg, po administered 30 mins after 18 hrs of yeast challenge measured after 1 hr postdosing (Rvb=39.4 degreeC); type: functional
Rattus norvegicus [19] = assay: Antipyretic activity in yeast-induced pyrexia albino rat model assessed as mean rectal temperature at 135 mg/kg, po administered 30 mins after 18 hrs of yeast challenge measured after 3 hrs postdosing (Rvb=38.9 degC); type: functional
Rattus norvegicus [20] = assay: Antipyretic activity in yeast-induced pyrexia albino rat model assessed as mean rectal temperature at 135 mg/kg, po administered 30 mins after 18 hrs of yeast challenge measured after 4 hrs postdosing (Rvb=38.7 degC); type: functional
Rattus norvegicus [21] = assay: Antipyretic activity in yeast-induced pyrexia albino rat model assessed as mean rectal temperature at 135 mg/kg, po administered 30 mins after 18 hrs of yeast challenge measured after 5 hrs postdosing (Rvb=38.2 degC); type: functional
Rattus norvegicus [22] = assay: Antipyretic activity in yeast-induced pyrexia albino rat model assessed as mean rectal temperature at 135 mg/kg, po administered 30 mins after 18 hrs of yeast challenge measured after 2 hrs postdosing (Rvb=39.2 degC); type: functional
Rattus norvegicus [23] = assay: Antipyretic activity in yeast-induced pyrexia albino rat model assessed as temperature index measured by sum of mean rectal temperature changes from 0 to 5 hrs at 135 mg/kg, po administered 30 mins after 18 hrs of yeast challenge (Rvb=39.0 degC); type: functional
Mus musculus [24] = assay: Analgesic activity in albino mouse assessed as protection against glacial acetic acid-induced writhing response at 30 mg/kg, po pretreated 0.5 hrs before glacial acetic acid challenge measured for 15 mins; type: functional; summary of the method: as §5
Rattus norvegicus [25] = assay: Gastrointestinal toxicity in starved po dosed albino rat stress model assessed as ulcer index after 7 hrs; type: organism-based; settings: in vivo; summary of the method: as §1
Rattus norvegicus [26] = assay: Antiinflammatory activity in albino rat acute inflammatory model assessed as inhibition of carrageenan-induced paw edema at 13.5 mg/kg, po dosed 1 hr before carrageenan challenge measured after 2 hrs relative to control; type: functional; summary of the method: as §4
Rattus norvegicus [27] = assay: Antiinflammatory activity in albino rat acute inflammatory model assessed as inhibition of carrageenan-induced paw edema at 13.5 mg/kg, po dosed 1 hr before carrageenan challenge measured after 4 hrs relative to control; type: functional; summary of the method: as §4
Rattus norvegicus [28] = assay: Antiinflammatory activity in albino rat chronic arthritis model assessed as inhibition of Freund's adjuvant-induced paw edema at 13.5 mg/kg, po administered on day 16 to 19 post Freund's adjuvant challenge measured on day 19 relative to control; type: functional; summary of the method: as §2

Row | SMILES | Activity (Mus musculus [6]) | inhibition in vivo at 200 mg/kg (Rattus norvegicus [8]) [%] | inhibition in vivo at 200 mg/kg (Rattus norvegicus [11]) [%] | MTD [13] [mg/kg] | Activity (Mus musculus [14]) | also measured
1 | O=c1oc2ccccc2cc1C1=NN(c2ccccc2)[C@@H](c2ccc(F)cc2)C1 | Non-toxic | 66.7 | 44.9 | 2000 | – | Activity (Rattus norvegicus [1]): 37.7 °C; Activity (Rattus norvegicus [2]): 37.9 °C; UI (Rattus norvegicus [3]): 1.66; Activity (Rattus norvegicus [4]): -6.6 °C; inhibition in vivo at 200 mg/kg (Rattus norvegicus [5]): 40.5%; Activity (Rattus norvegicus [7]): 38.3 °C; Activity (Mus musculus [9]): 55%; Activity (Rattus norvegicus [10]): 39.2 °C; Activity (Rattus norvegicus [12]): 37.1 °C
2 | O=c1oc2ccccc2cc1C1=NN(c2ccccc2)[C@@H](c2ccc(O)cc2)C1 | Non-toxic | 34.6 | 28.8 | 2000 | – | –
3 | Cc1ccc([C@H]2CC(c3cc4ccccc4oc3=O)=NN2c2ccccc2)cc1 | Non-toxic | 38 | 30.1 | – | Toxic | –
4 | COc1cccc([C@H]2CC(c3cc4ccccc4oc3=O)=NN2c2ccccc2)c1 | Non-toxic | 61.5 | 38.3 | 2000 | – | Activity (Rattus norvegicus [1]): 38.2 °C; Activity (Rattus norvegicus [2]): 38.6 °C; UI (Rattus norvegicus [3]): 2.12; inhibition in vivo at 200 mg/kg (Rattus norvegicus [5]): 20.9%; Activity (Rattus norvegicus [7]): 38.8 °C; Activity (Mus musculus [9]): 35%; Activity (Rattus norvegicus [10]): 39.4 °C; Activity (Rattus norvegicus [15]): -5.1 °C; Activity (Rattus norvegicus [12]): 37.9 °C
5 | CN(C)c1ccc([C@H]2CC(c3cc4ccccc4oc3=O)=NN2c2ccccc2)cc1 | Non-toxic | 40.1 | 28.4 | – | Toxic | –
6 | O=c1oc2ccccc2cc1C1=NN(c2ccccc2)[C@@H](c2ccccc2)C1 | Non-toxic | 32.7 | 27.2 | 2000 | – | –
7 | O=c1oc2ccccc2cc1C1=NN(c2ccccc2)[C@@H](/C=C/c2ccccc2)C1 | Non-toxic | 42.5 | 26.7 | – | Toxic | –
8 | O=c1oc2ccccc2cc1C1=NN(c2ccccc2)[C@@H](c2ccc(Cl)cc2)C1 | Non-toxic | 64.7 | 39.2 | 2000 | – | Activity (Rattus norvegicus [1]): 38.1 °C; Activity (Rattus norvegicus [2]): 38.5 °C; UI (Rattus norvegicus [3]): 2.33; inhibition in vivo at 200 mg/kg (Rattus norvegicus [5]): 39.1%; Activity (Rattus norvegicus [7]): 38.9 °C; Activity (Rattus norvegicus [16]): -3.9 °C; Activity (Mus musculus [9]): 41%; Activity (Rattus norvegicus [10]): 39.1 °C; Activity (Rattus norvegicus [12]): 38 °C
9 | COc1ccc([C@H]2CC(c3cc4ccccc4oc3=O)=NN2c2ccccc2)cc1 | Non-toxic | 36.2 | 24.8 | – | Toxic | –
10 | O=c1oc2ccccc2cc1C1=NN(c2ccccc2)[C@@H](c2cccc([N+](=O)[O-])c2)C1 | Non-toxic | 31.2 | 26.1 | – | Toxic | –
11 | O=c1oc2ccccc2cc1C1=NN(c2ccccc2)[C@@H](c2ccccc2[N+](=O)[O-])C1 | Non-toxic | 26.6 | 24.7 | – | Toxic | –
12 | O=c1oc2ccccc2cc1C1=NN(c2ccccc2)[C@@H](c2ccc(Cl)cc2Cl)C1 | Non-toxic | 67.5 | 56.7 | 2000 | – | Activity (Rattus norvegicus [1]): 37.8 °C; Activity (Rattus norvegicus [2]): 38.1 °C; UI (Rattus norvegicus [3]): 2.67; inhibition in vivo at 200 mg/kg (Rattus norvegicus [5]): 45.4%; Activity (Rattus norvegicus [7]): 38.6 °C; Activity (Mus musculus [9]): 59%; Activity (Rattus norvegicus [17]): -5.4 °C; Activity (Rattus norvegicus [10]): 38.9 °C; Activity (Rattus norvegicus [12]): 37.2 °C
13 | CC(=O)Nc1ccc(O)cc1 [ACETAMINOPHEN] | – | – | – | – | – | Activity (Rattus norvegicus [18]): 38.4 °C; Activity (Rattus norvegicus [19]): 37.6 °C; Activity (Rattus norvegicus [20]): 37.3 °C; Activity (Rattus norvegicus [21]): 37 °C; Activity (Rattus norvegicus [22]): 38 °C; Activity (Rattus norvegicus [23]): -6.7 °C
14 | CC(=O)Oc1ccccc1C(=O)O [ASPIRIN] | – | – | – | – | – | Activity (Mus musculus [24]): 67%; UI (Rattus norvegicus [25]): 4.33
15 | O=C(O)Cc1ccccc1Nc1c(Cl)cccc1Cl [DICLOFENAC] | – | – | – | – | – | inhibition in vivo at 13.5 mg/kg (Rattus norvegicus [26]): 63.7%; inhibition in vivo at 13.5 mg/kg (Rattus norvegicus [27]): 78.7%; inhibition in vivo at 13.5 mg/kg (Rattus norvegicus [28]): 53%

Source: ChEMBL document CHEMBL1137722, “Synthesis and pharmacological evaluation of a novel series of 5-(substituted)aryl-3-(3-coumarinyl)-1-phenyl-2-pyrazolines as novel anti-inflammatory and analgesic agents” (Eur J Med Chem, 2009)
